This note sets out measurements from ChEMBL document CHEMBL4028872, “Structure-Activity Relationship, Pharmacological Characterization, and Molecular Modeling of Noncompetitive Inhibitors of the Betaine/γ-Aminobutyric Acid Transporter 1 (BGT1)” (J Med Chem, 2017).

A word on the solubility: it is the concentration that dissolves in the medium under given conditions. A lower solubility goes with little dissolved substance.

The target in data set [1] is Sodium- and chloride-dependent GABA transporter 3 (Homo sapiens, UniProt P48066, L314Q). Description: Inhibition of human GAT3 L314Q mutant expresses in tsA201 cells assessed as reduction in [3H]GABA uptake after 3 mins by scintillation counting method. It is filed as cell-based. The procedure, abridged:
(§1)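 Site-directed mutant transporters transiently transfected (PolyFect) into tsA201 cells, plated and used about 24 h later. Cells were washed with HBSS containing 20 mM HEPES, 1 mM CaCl2 and 1 mM MgCl2, pH 7.4. Uptake of 30 nM [3H]GABA was run with varied inhibitor concentrations for 3 min at 37 °C, then three ice-cold washes and scintillation counting. IC50 was taken from variable-slope sigmoidal fits. Triplicates, at least three independent experiments.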

Data set [2] is described as follows: Solubility of compound in pH 7.4 phosphate buffer after 24 hrs by HPLC-UV method. The format is physicochemical.
The target of data set [3] is Sodium- and chloride-dependent GABA transporter 1 (Mus musculus, UniProt P31648). Put plainly: Inhibition of mouse GAT1 expressed in HEK293 cells assessed as reduction in [3H]GABA uptake after 3 mins by scintillation counting method. The format is cell-based. The method, boiled down: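 HEK293 lines stably expressing a single mouse GAT subtype, kept under blasticidin-S (5 µg/mL) selection. Cells were assayed about 24 h after plating with 30 nM [3H]GABA plus varying compound concentrations for 3 min at 37 °C in HBSS buffered with 20 mM HEPES (1 mM CaCl2, 1 mM MgCl2, pH 7.4). Cells were washed ice-cold and radioactivity counted. IC50 came from sigmoidal variable-slope fits.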

For data set [4], the target named is T1, GABA transporter 3 (Mus musculus, UniProt P31649).
T1 sequence (P31649 whole entry): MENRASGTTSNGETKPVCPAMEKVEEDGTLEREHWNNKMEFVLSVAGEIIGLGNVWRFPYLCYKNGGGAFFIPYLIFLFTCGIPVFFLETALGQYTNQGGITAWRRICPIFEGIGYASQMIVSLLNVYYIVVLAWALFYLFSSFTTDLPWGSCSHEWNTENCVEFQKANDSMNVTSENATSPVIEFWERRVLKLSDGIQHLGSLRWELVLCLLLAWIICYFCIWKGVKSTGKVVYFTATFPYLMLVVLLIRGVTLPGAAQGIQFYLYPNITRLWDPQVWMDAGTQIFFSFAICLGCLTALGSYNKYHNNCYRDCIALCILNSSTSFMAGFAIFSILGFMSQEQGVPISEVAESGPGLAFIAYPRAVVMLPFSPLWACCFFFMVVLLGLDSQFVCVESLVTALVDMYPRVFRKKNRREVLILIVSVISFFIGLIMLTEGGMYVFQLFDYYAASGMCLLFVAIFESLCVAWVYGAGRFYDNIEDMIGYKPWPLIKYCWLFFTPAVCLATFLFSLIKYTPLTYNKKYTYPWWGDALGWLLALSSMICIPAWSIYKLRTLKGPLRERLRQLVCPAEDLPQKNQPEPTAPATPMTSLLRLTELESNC
Put plainly: Inhibition of mouse GAT2 expressed in HEK293 cells assessed as reduction in [3H]GABA uptake after 3 mins by scintillation counting method. It is filed as cell-based. The method, boiled down: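 HEK293 cells stably expressing mouse GAT2 were kept under blasticidin-S (5 µg/mL) selection. Ice-cold washes preceded scintillation counting. IC50 came from a variable-slope sigmoidal fit.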

Data set [5] concerns the target 5-hydroxytryptamine receptor 2B (Homo sapiens) (UniProt P41595). Put plainly: Displacement of [3H]LSD from human 5-HT2B receptor expressed in HEK cell membranes at 10 uM after 90 mins by scintillation counting method. On the technique in general: Loss of bound radioactivity is the signal in a displacement assay; it reports binding, not function.
Data set [6] deals with D(1A) dopamine receptor (Homo sapiens) (UniProt P21728). Put plainly: Displacement of [3H]SCH23390 from human Dopamine receptor D1 receptor expressed in HEKT cell membranes at 10 uM after 90 mins by scintillation counting method.
The target in data set [7] is D(2) dopamine receptor (Homo sapiens) (UniProt P14416). Put plainly: Displacement of [3H]N-methylspiperone from human Dopamine receptor D2 receptor expressed in fibroblast cell membranes at 10 uM after 90 mins by scintillation counting method.
The target of data set [8] is D(4) dopamine receptor (Homo sapiens) (UniProt P21917). Description: Displacement of [3H]N-methylspiperone from human Dopamine receptor D4 receptor at 10 uM after 90 mins by scintillation counting method.
For data set [9], the target named is Sodium- and chloride-dependent betaine transporter (Homo sapiens, UniProt P48065, I386F). Put plainly: Inhibition of human BGT1 I386F mutant expressed in tsA201 cells assessed as reduction in [3H]GABA uptake after 3 mins by scintillation counting method. The format is cell-based. The procedure, abridged: (§2)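 tsA201 cells transiently transfected with wild-type or mutant human BGT1 (PolyFect) were plated about 24 h before assay. Three ice-cold washes followed, then scintillation counting.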

Data set [10] concerns the target Sodium- and chloride-dependent betaine transporter (Homo sapiens, UniProt P48065, Y453S). Description: Inhibition of human BGT1 Y453S mutant expressed in tsA201 cells assessed as reduction in [3H]GABA uptake after 3 mins by scintillation counting method. It is filed as cell-based. The procedure, abridged: as §2
Data set [11] concerns the target Sodium- and chloride-dependent betaine transporter (Homo sapiens, UniProt P48065, Y453A). Put plainly: Inhibition of human BGT1 Y453A mutant expressed in tsA201 cells assessed as reduction in [3H]GABA uptake after 3 mins by scintillation counting method. It is filed as cell-based. The method, boiled down:
as §2

Data set [12] has as its target Sodium- and chloride-dependent betaine transporter (Homo sapiens, UniProt P48065, Y453S/Y454A). Description: Inhibition of human BGT1 Y453S/Y454A double mutant expressed in tsA201 cells assessed as reduction in [3H]GABA uptake after 3 mins by scintillation counting method. It is filed as cell-based. The method, boiled down: as §2
In data set [13] the target is Sodium- and chloride-dependent GABA transporter 3 (Homo sapiens, UniProt P48066, S468Y). Description: Inhibition of human GAT3 S468Y mutant expresses in tsA201 cells assessed as reduction in [3H]GABA uptake after 3 mins by scintillation counting method. The format is cell-based. The method, boiled down: as §1
Data set [14] concerns the target Sodium- and chloride-dependent betaine transporter (Homo sapiens, UniProt P48065). Put plainly: Inhibition of human BGT1/human GAT3 chimera B expresses in tsA201 cells assessed as reduction in [3H]GABA uptake after 3 mins by scintillation counting method. The format is cell-based. The method, boiled down:
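BGT1/GAT3 chimeric constructs transiently expressed in tsA201 cells. After about 24 h, cells were washed in HEPES-buffered HBSS (1 mM CaCl2, 1 mM MgCl2, pH 7.4). IC50 came from variable-slope sigmoidal regression. Triplicates, at least two independent experiments.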

SMILES strings stand for the structures. ≈ marks a conversion by molar mass, not a printed value. Calls of active or inactive are those of the source. The calls are words filed in the database; no cut-off is given here.

Sequence of Sodium- and chloride-dependent betaine transporter (Homo sapiens, UniProt P48065, I386F) (P48065 whole entry I386F): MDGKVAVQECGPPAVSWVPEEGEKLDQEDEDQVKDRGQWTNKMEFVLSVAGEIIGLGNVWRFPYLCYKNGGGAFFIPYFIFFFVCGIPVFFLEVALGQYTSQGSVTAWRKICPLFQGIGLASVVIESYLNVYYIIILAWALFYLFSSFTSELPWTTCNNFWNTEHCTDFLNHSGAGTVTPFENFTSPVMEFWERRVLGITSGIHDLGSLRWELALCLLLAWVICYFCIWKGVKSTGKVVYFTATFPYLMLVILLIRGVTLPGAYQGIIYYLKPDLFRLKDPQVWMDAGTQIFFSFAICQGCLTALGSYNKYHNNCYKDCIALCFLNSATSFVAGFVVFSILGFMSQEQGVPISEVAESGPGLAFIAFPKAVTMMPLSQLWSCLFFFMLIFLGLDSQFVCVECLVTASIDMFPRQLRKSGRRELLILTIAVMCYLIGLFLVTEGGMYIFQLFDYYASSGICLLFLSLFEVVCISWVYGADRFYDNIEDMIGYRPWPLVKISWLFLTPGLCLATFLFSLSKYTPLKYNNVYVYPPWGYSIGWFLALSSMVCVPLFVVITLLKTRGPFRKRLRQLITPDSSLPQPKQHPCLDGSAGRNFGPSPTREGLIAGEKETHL
Sequence of Sodium- and chloride-dependent betaine transporter (Homo sapiens, UniProt P48065, Y453S/Y454A) (P48065 whole entry Y453S/Y454A): as the sequence (P48065 whole entry I386F) above, with F386I, Y453S, Y454A counted along it
Sequence of Sodium- and chloride-dependent betaine transporter (Homo sapiens, UniProt P48065, Y453S) (P48065 whole entry Y453S): as the sequence (P48065 whole entry I386F) above, with F386I, Y453S counted along it
Sequence of D(1A) dopamine receptor (Homo sapiens) (P21728 whole entry): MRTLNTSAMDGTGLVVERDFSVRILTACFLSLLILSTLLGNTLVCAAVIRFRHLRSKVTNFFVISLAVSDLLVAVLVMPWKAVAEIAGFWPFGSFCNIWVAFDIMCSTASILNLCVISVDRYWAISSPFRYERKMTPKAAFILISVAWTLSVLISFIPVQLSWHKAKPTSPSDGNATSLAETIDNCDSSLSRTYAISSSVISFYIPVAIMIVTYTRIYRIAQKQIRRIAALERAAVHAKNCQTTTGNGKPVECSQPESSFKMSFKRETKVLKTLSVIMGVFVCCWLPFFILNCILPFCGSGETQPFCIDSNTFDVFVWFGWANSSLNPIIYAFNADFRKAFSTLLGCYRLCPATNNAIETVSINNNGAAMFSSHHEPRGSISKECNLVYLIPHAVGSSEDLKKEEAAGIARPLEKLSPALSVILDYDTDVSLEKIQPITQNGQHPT
Sequence of Sodium- and chloride-dependent GABA transporter 3 (Homo sapiens, UniProt P48066, L314Q) (P48066 whole entry L314Q): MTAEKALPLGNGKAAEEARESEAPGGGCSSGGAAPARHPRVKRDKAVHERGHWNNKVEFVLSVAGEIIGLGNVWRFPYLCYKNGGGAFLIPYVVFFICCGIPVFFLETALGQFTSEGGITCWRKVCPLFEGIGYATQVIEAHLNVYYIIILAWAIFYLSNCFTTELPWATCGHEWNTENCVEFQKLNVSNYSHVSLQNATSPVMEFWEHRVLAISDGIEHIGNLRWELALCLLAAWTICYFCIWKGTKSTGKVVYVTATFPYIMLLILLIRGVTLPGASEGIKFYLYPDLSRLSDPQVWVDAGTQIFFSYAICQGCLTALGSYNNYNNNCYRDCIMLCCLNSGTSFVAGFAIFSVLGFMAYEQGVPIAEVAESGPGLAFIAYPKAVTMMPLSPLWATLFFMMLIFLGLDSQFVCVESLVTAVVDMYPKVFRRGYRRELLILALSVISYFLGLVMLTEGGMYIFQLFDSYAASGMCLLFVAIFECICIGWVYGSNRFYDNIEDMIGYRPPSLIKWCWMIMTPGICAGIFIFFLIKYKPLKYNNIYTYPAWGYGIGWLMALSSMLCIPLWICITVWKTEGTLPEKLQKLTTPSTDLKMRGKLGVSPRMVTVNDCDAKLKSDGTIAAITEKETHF
Sequence of Sodium- and chloride-dependent betaine transporter (Homo sapiens, UniProt P48065, Y453A) (P48065 whole entry Y453A): as the sequence (P48065 whole entry I386F) above, with F386I, Y453A counted along it
Sequence of 5-hydroxytryptamine receptor 2B (Homo sapiens) (P41595 whole entry): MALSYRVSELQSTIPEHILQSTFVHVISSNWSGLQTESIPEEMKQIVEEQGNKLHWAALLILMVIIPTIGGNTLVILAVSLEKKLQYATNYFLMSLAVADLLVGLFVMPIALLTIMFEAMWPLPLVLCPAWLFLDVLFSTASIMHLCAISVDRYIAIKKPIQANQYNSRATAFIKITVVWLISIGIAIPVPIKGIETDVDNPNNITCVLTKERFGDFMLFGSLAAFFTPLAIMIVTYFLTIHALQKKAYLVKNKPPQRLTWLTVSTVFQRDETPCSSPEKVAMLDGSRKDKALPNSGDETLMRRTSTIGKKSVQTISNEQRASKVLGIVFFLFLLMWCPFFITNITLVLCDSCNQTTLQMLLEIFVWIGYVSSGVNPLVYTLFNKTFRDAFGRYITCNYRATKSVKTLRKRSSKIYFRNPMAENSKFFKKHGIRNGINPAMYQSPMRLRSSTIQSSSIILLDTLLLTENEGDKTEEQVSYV
Sequence of D(2) dopamine receptor (Homo sapiens) (P14416 whole entry): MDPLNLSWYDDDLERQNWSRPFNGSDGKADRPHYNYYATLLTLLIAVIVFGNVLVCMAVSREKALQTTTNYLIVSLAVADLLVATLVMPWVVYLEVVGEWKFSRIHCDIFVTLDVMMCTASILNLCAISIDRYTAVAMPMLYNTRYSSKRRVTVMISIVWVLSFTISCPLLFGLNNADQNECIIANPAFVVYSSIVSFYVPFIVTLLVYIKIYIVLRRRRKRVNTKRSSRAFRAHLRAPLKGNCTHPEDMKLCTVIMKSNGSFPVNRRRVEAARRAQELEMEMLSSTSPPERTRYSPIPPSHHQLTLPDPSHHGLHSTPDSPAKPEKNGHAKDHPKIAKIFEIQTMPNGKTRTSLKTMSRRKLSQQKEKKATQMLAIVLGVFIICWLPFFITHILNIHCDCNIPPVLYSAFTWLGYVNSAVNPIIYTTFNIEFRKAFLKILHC
Sequence of Sodium- and chloride-dependent betaine transporter (Homo sapiens, UniProt P48065) (P48065 whole entry, looked up): as the sequence (P48065 whole entry I386F) above, with F386I counted along it
Sequence of D(4) dopamine receptor (Homo sapiens) (P21917 whole entry): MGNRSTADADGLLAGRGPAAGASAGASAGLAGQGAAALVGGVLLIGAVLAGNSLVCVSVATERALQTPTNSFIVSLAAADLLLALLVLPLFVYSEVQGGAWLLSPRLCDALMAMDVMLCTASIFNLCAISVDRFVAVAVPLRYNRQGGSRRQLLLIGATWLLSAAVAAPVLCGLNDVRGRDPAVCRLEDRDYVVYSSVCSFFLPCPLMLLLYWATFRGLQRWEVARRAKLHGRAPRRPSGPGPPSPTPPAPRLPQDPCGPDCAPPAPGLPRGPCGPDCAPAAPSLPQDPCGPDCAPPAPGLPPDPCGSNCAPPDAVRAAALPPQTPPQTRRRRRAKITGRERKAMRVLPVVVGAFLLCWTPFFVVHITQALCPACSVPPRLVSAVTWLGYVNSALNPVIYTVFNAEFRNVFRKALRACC
Sequence of Sodium- and chloride-dependent GABA transporter 3 (Homo sapiens, UniProt P48066, S468Y) (P48066 whole entry S468Y): as the sequence (P48066 whole entry L314Q) above, with Q314L, S468Y counted along it

As to `O=C(NC1CCN(Cc2ccccc2)CC1)c1ccc(Cl)cc1Cl`, the IC50 in data set [1] was 460 µM; in data set [3] it was above 200 µM; in data set [4], above 200 µM; in data set [9] (read-out: IC50), 8 µM; in data set [10], 19 µM; in data set [11], 19 µM. Further, the IC50 in [12] (read-out: IC50) is 6 µM; in data set [13], above 300 µM; in data set [14] it was above 1000 µM. The compound also showed a solubility at 24 h in data set [2] of 40 µg/mL (≈ 110 µM). Besides, the inhibition entry in data set [5], in data set [6], in [7] and in [8] was “Active” each time.
Consider `O=C(NC1CCN(Cc2ccccc2)CC1)c1ccc(Cl)nc1Cl`, for which the IC50 was 405 µM in data set [1]; above 400 µM in [3]; above 400 µM in data set [4]; 47 µM in data set [9] (read-out: IC50); 43.7 µM in data set [9] (read-out: pIC50 (converted)); 25 µM in [10]. For the same compound, the IC50 in data set [11] is 23 µM; in data set [12] (read-out: IC50) it was 15 µM; in data set [12] (read-out: pIC50 (converted)), 12.9 µM; in data set [13], above 1000 µM; in [14], above 1000 µM. The amount in solution in data set [2] (solubility at 24 h) came to 610 µg/mL (≈ 1670 µM). The inhibition entry in data set [5] is “Active”. Moreover, the inhibition result in data set [6], in data set [7] and in [8] was “inactive” in each case.
